Data: ChEMBL document CHEMBL3351239, “Polyketide glycosides from Bionectria ochroleuca inhibit Candida albicans biofilm formation” (J Nat Prod, 2014)
Converted amounts (≈) assume the structure as drawn.

Key:
Candida albicans [1] = experiment: Inhibition of biofilm formation of Candida albicans SC5314 incubated for 48 hrs by XTT assay; format: functional, organism-based; conditions: SC5314, 48 h
Method in brief: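 SC5314 pregrown in BHI overnight at 37 °C, washed, and seeded at 2.5 × 10^3 cells/mL in RPMI-1640/MOPS pH 7.0 with diluted compounds (DMSO ≤1% v/v final) for 48 h at 37 °C. Nonadherent cells were removed by two PBS washes and fresh medium added. Biofilm was quantified by XTT at A492. IC50 = concentration at 50% of maximal biofilm formation. Triplicate wells, three separate occasions.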

Candida albicans [2] = experiment: Growth inhibition of Candida albicans SC5314 assessed as reduction in reduction in metabolic activity incubated for 48 hrs by XTT assay; format: organism-based; conditions: SC5314, 48 h
Method in brief: (§1)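 SC5314 grown overnight at 37 °C in BHI, washed in PBS and resuspended in RPMI-1640 with 0.17 M MOPS at pH 7.0. Cells at 2.5 × 10^3 cells/mL were exposed to serial dilutions from 20 mM DMSO stocks (final DMSO ≤1% v/v) for 48 h at 37 °C. Viability was read by XTT (0.1 mg/mL, 1 h, A492). MIC = lowest concentration giving ≥80% drop in metabolic activity, per CLSI M27-A3.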

Candida albicans [3] = experiment: Potentiation of amphotericin B-induced antimicrobial effect against Candida albicans SC5314 assessed as ratio of MIC for compound plus amphotericin B to MIC for amphotericin B alone incubated for 48 hrs by XTT assay; format: functional
Method in brief: (§2)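 Checkerboard assay: C. albicans seeded in 96-well format with test compound alone or combined with amphotericin B, in RPMI-1640 plus MOPS, for 48 h at 37 °C. Viability was read by XTT, with MIC = lowest concentration giving ≥80% metabolic reduction. FIC = MIC in combination / MIC alone for each agent; FICI = FICA + FICB.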

Candida albicans [4] = experiment: Antimicrobial activity against Candida albicans SC5314 in presence of amphotericin B incubated for 48 hrs by XTT assay; format: functional; conditions: SC5314, 48 h; method in brief: as §2
Candida albicans [5] = experiment: Potentiation of amphotericin B-induced antimicrobial effect against Candida albicans SC5314 assessed as ratio of MIC for compound plus amphotericin B to MIC for compound alone incubated for 48 hrs by XTT assay; format: functional; method in brief: as §2
Candida albicans [6] = experiment: Antimicrobial activity against Candida albicans SC5314 incubated for 48 hrs by XTT assay; format: functional; conditions: SC5314, 48 h; method in brief: as §1
Candida albicans [7] = experiment: Potentiation of amphotericin B-induced antimicrobial effect against Candida albicans SC5314 incubated for 48 hrs by XTT assay; format: functional; method in brief: as §2

Row | MIC80 (Candida albicans [4]) [µM] | MIC80 (Candida albicans [6]) [µM] | Structure (SMILES) | IC50 (Candida albicans [1]) [µM] | IC50 (Candida albicans [2]) [µM] | Ratio (Candida albicans [3]) | Ratio (Candida albicans [5]) | fractional inhibitory concentration index (FICI) (Candida albicans [7])
1 | 5 | > 100 | CC[C@H](C)C[C@H](C)C[C@H](C)[C@@H](O[C@@H]1O[C@H](CO)[C@@H](O)[C@H](O)[C@@H]1O)[C@@H](C)/C=C(\C)[C@@H](O)[C@@H](C)/C=C(\C)[C@@H](O)[C@@H](C)/C=C(\C)C(=O)OC[C@@H](O)[C@@H](O)[C@H](O)[C@H](O)CO | 1.1 | > 100 | 0.25 | <0.05 | <0.3
2 | 1.25 | 50 (≈ 42.5 µg/mL) | CC[C@H](C)C[C@H](C)C[C@H](C)[C@@H](O[C@@H]1O[C@H](COC(C)=O)[C@@H](O)[C@H](O)[C@@H]1O)[C@@H](C)/C=C(\C)[C@@H](O)[C@@H](C)/C=C(\C)[C@@H](O)[C@@H](C)/C=C(\C)C(=O)OC[C@@H](O)[C@@H](O)[C@H](O)[C@H](O)CO | 1.5 | 36.3 | 0.25 | 0.03 | 0.28
3 | 5 | > 100 | CC[C@H](C)C[C@H](C)C[C@H](C)[C@@H](O[C@@H]1O[C@H](CO)[C@@H](O)[C@H](O)[C@@H]1O)[C@@H](C)/C=C(\C)[C@@H](O)[C@@H](C)/C=C(\C)[C@@H](O)[C@@H](C)/C=C(\C)[C@@H](O)[C@@H](C)C(=O)O | 2.4 | > 100 | 0.25 | <0.05 | <0.3
4 | 5 | > 100 | CCC(C)CC(C)CC(C)C(O[C@@H]1O[C@H](CO)[C@@H](O)[C@H](O)[C@@H]1O)C(C)/C=C(\C)C(O)C(C)/C=C(\C)C(O)C(C)C(=O)O (stereo partly specified) | 5 | > 100 | 0.25 | <0.05 | <0.3

Further lines, the compound ahead of its results:

Row | Structure (SMILES) | MIC80 (Candida albicans [4]) [µM] | MIC80 (Candida albicans [6]) [µM] | IC50 (Candida albicans [1]) [µM] | IC50 (Candida albicans [2]) [µM] | Ratio (Candida albicans [3]) | Ratio (Candida albicans [5]) | fractional inhibitory concentration index (FICI) (Candida albicans [7])
5 | CC[C@H](C)C[C@H](C)C[C@H](C)[C@@H](O[C@@H]1O[C@H](COC(C)=O)[C@@H](O)[C@H](O)[C@@H]1O)[C@@H](C)/C=C(\C)[C@@H](O)[C@@H](C)/C=C(\C)[C@@H](O)[C@@H](C)/C=C(\C)C(=O)OC[C@@H](O)[C@@H](O)[C@H](O)CO | 1.25 | 50 (≈ 41 µg/mL) | 1.2 | 41 | 0.25 | 0.03 | 0.28
6 | CC[C@H](C)C[C@H](C)C[C@H](C)[C@@H](O[C@@H]1O[C@H](CO)[C@@H](O)[C@H](O)[C@@H]1O)[C@@H](C)/C=C(\C)[C@@H](O)[C@@H](C)/C=C(\C)[C@@H](O)[C@@H](C)/C=C(\C)C(=O)OC[C@@H](O)[C@@H](O)[C@H](O)CO | 1.25 | > 100 | 1.5 | > 100 | 0.25 | <0.01 | <0.26
7 | CCCCCC#CCC#CCC#CCC#CCCCC(=O)O | – | – | 3.4 | > 100 | – | – | –
8 | CC[C@H](C)C[C@H](C)C[C@H](C)[C@@H](O[C@@H]1O[C@H](COC(C)=O)[C@@H](O)[C@H](O)[C@@H]1O)[C@@H](C)/C=C(\C)[C@@H](O)[C@@H](C)/C=C(\C)[C@@H](O)[C@@H](C)/C=C(\C)[C@@H](O)[C@@H](C)C(=O)OC[C@@H](O)[C@@H](O)[C@H](O)[C@H](O)CO | 1.25 | 50 (≈ 45.4 µg/mL) | 1.5 | 24.1 | 0.25 | 0.03 | 0.28
